Results reported in ChEMBL document CHEMBL1136288, “A catch-and-release strategy for the combinatorial synthesis of 4-acylamino-1,3-thiazoles as potential CDK5 inhibitors” (Bioorg Med Chem Lett, 2003).

Assays:
[1] = target: T1, Cyclin-dependent kinase 5/CDK5 activator 1 (Homo sapiens, UniProt Q00535); assay: Ability to inhibit Cyclin-dependent kinase 5-p35.; assay type: protein-complex assay
How it was run: (§1)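 CDK5/GST-p25 was at 0.5 nM and CDK2/GST-cyclin A at 4 nM. Incubated 30 min at 37 °C, stopped with streptavidin SPA beads/EDTA, and counted. IC50 came from a sigmoidal dose-response fit, averaged when repeated.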

[2] = target: Cyclin-dependent kinase 2/cyclin A (Homo sapiens, UniProt P24941); assay: Ability to inhibit cyclin-dependent kinase 2-cyclin A.; assay type: protein-complex assay; how it was run: as §1
[3] = target: T2, Cyclin-dependent kinase 5/CDK5 activator 1 (Homo sapiens) (UniProt Q00535+Q15078); assay: Inhibition of Cyclin-dependent kinase 5-p35nck5a; assay type: protein-complex assay; details: concentration not given here; how it was run: as §1
T2 sequence (Q00535 whole entry): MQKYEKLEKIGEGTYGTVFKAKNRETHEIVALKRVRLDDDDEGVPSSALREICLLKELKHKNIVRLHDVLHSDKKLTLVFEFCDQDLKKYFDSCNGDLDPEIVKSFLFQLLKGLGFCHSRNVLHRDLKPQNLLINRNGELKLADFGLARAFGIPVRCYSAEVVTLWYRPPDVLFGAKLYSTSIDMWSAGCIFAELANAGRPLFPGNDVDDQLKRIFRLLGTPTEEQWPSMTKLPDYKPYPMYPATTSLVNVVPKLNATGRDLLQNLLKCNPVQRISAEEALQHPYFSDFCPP
T2 sequence (Q15078 99-307 partner limits assumed): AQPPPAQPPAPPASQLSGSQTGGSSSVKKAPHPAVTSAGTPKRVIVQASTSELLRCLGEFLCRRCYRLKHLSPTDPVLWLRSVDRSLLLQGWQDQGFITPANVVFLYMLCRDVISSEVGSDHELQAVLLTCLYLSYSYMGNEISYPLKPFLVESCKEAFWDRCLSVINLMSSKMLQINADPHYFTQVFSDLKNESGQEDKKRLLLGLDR

[4] = target: T1, Cyclin-dependent kinase 5/CDK5 activator 1; assay: Inhibition of Tau Protein Kinase II (TPK II); assay type: protein-complex assay; how it was run: as §1
[5] = Specificity for CDK5 over Cyclin-dependent kinase 2-cyclin A
[6] = target: T2, Cyclin-dependent kinase 5/CDK5 activator 1 (Homo sapiens); assay: Inhibition of Cyclin-dependent kinase 5-p35nck5a at 20 uM; assay type: protein-complex assay

T1 sequence (Q00535 whole entry): as the sequence (Q00535 whole entry) above
T1 sequence (Q15078 whole entry, further chain): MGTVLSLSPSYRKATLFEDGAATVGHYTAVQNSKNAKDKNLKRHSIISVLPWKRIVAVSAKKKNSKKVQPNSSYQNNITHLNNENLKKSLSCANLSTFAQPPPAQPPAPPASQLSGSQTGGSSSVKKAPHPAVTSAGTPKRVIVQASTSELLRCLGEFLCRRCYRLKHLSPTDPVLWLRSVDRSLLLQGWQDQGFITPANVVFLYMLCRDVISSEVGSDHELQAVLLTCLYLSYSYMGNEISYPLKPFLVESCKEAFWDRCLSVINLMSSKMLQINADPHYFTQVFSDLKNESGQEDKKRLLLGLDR

Compound	IC50 [1] [µM]	IC50 [2] [µM]	further results
O=C(Nc1csc(-c2cccs2)n1)NN1CCOCC1	30	10	–
O=C(Nc1csc(COc2ccccc2)n1)NN1CCOCC1	80	> 100	–
Cc1ccc(-c2nc(NC(=O)NN3CCOCC3)cs2)cc1	> 100	–	–
CC(C)(C)ONC(=O)Nc1csc(Cc2c(Cl)cccc2Cl)n1	1	15	–
Cc1cccc(-c2nc(NC(=O)NN3CCOCC3)cs2)c1	30	20	–
O=C(NNc1ccccc1)Nc1csc(Cc2c(Cl)cccc2Cl)n1	> 100	–	–
COC[C@H]1CCCN1NC(=O)Nc1csc(Cc2c(Cl)cccc2Cl)n1	> 100	–	–
O=C(Nc1csc(Cc2c(Cl)cccc2Cl)n1)NN1CCCC1	3	20	–
Cc1cccc(-c2nc(NC(=O)NOc3ccccc3)cs2)c1	16	> 100	–
O=C(NOc1ccccc1)Nc1csc(Cc2ccccc2)n1	20	> 100	–
CS(=O)(=O)Cc1nc(NC(=O)NOc2ccccc2)cs1	6	90	–
O=C(Nc1csc(Cc2ccccc2)n1)NN1CCOCC1	55	> 100	–
CS(=O)(=O)Cc1nc(NC(=O)NN2CCOCC2)cs1	–	–	inhibition [3]: 35%
CONC(=O)Nc1csc(Cc2c(Cl)cccc2Cl)n1	9	> 100	–
O=C(Nc1csc(-c2ccc(Cl)cc2)n1)NN1CCOCC1	> 100	–	–
O=C(Nc1csc(Cc2c(Cl)cccc2Cl)n1)NN1CCOCC1	1	10	Ki [4]: 0.5 µM; IC50 [5]: 10 µM
O=C(Nc1csc(Cc2ccc(Br)cc2)n1)NN1CCOCC1	–	–	inhibition [3]: 26%
O=C(NOCc1ccccc1)Nc1csc(Cc2c(Cl)cccc2Cl)n1	–	–	inhibition [6]: 40%
O=C(NOc1ccccc1)Nc1csc(Cc2c(Cl)cccc2Cl)n1	0.9	> 100	–
O=C(Nc1csc(-c2ccccc2Cl)n1)NN1CCOCC1	30	10	–
O=C(Nc1csc(Cc2ccccc2Cl)n1)NN1CCOCC1	–	–	inhibition [3]: 30%
C=CCONC(=O)Nc1csc(Cc2c(Cl)cccc2Cl)n1	6	40	–

Second part, led by results:

IC50 [1] [µM]	IC50 [2] [µM]	Compound	further results
> 100	–	CNN(C)C(=O)Nc1csc(Cc2c(Cl)cccc2Cl)n1	–
10	70	O=C(Nc1csc(Cc2c(Cl)cccc2Cl)n1)NN1CCCCCC1	–
30	20	COc1ccc(OCc2nc(NC(=O)NN3CCOCC3)cs2)cc1	–
9	6	O=C(Nc1csc(-c2ccccc2)n1)NN1CCOCC1	–
4	10	CN(C)NC(=O)Nc1csc(Cc2c(Cl)cccc2Cl)n1	–
3	90	O=C(NOC1CCCCO1)Nc1csc(Cc2c(Cl)cccc2Cl)n1 (stereo unspecified)	–
6	30	O=C(Nc1csc(Cc2c(Cl)cccc2Cl)n1)NN1CCCCC1	–
> 100	–	O=C(NOCc1c(F)c(F)c(F)c(F)c1F)Nc1csc(Cc2c(Cl)cccc2Cl)n1	–
> 100	–	O=C(Nc1csc(Cc2c(Cl)cccc2Cl)n1)NN(Cc1ccccc1)Cc1ccccc1	–
5	20	CCONC(=O)Nc1csc(Cc2c(Cl)cccc2Cl)n1	–
> 100	–	CCc1nc(NC(=O)NN2CCOCC2)cs1	–
> 100	–	CNNC(=O)Nc1csc(Cc2c(Cl)cccc2Cl)n1	–
8	35	O=C(NOc1ccccc1)Nc1csc(-c2ccccc2)n1	–
> 100	–	NNC(=O)Nc1csc(Cc2c(Cl)cccc2Cl)n1	–
30	30	O=C(Nc1csc(CSc2ccccc2)n1)NN1CCOCC1	–
10	60	CN(NC(=O)Nc1csc(Cc2c(Cl)cccc2Cl)n1)c1ccccc1	–
10	5	O=C(Nc1csc(CS(=O)(=O)c2ccccn2)n1)NN1CCOCC1	–
